Assays:
[1] = Cytotoxicity against human RD cells assessed maximun non-toxic concentration; assay type: cell-based
How it was run: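 Maximum non-toxic concentration determined in uninfected human RD cell culture after 72 h incubation with compound.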

[2] = Selectivity ratio of MNTD for human RD cells to EC50 for HSV1; assay type: ADME, cell-based
How it was run: (§1)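 HSV-1-infected human RD cells were assessed by cytopathic effect. Virus titer reduction relative to untreated control gave concentrations suppressing replication by 50% and 90% (EC50, EC90). Maximum non-toxic concentration was found in uninfected RD cells after 72 h. The ratio divides MNTC by EC50 or EC90.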

Human alphaherpesvirus 1 = assay: Antiviral activity against Herpes simplex virus type 1 infected in human RD cells assessed as inhibition of virus-induced cytopathic effect; assay type: functional, organism-based; settings: Human alphaherpesvirus 1, RD
How it was run: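 Human RD cells infected with HSV-1. Cytopathic-effect method. Activity criterion: reduction in virus titer with test compound versus untreated infected control. EC50 and EC90 taken as concentrations suppressing virus replication by 50% and 90%. Maximum non-toxic concentration determined separately in uninfected cultures after 72 h incubation.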

[3] = Selectivity ratio of MNTD for human RD cells to EC90 for HSV1; assay type: ADME, cell-based; how it was run: as §1

| SMILES | MNTC [1] | selectivity ratio [2] | EC50 (Human alphaherpesvirus 1) | EC90 (Human alphaherpesvirus 1) | selectivity ratio [3] |
| --- | --- | --- | --- | --- | --- |
| COC1=C(OC)[C@@H]([C@@H](O)CO)OC1=O | 1.96 mM | 1.1 | 1810 µM | 3280 µM | 0.6 |
| COC1=C(OC)[C@@H]([C@@H]2COC(C)(C)O2)OC1=O | 1.64 mM | < 1 | > 1640 µM | – | – |
| O=C1O[C@H]([C@@H](O)CO)C(O)=C1O [ASCORBIC ACID] | 2.27 mM | < 1 | > 2270 µM | – | – |
| CCCCCCCCCCCCCCCC(=O)OC[C@H](O)[C@H]1OC(=O)C(O)=C1O [ASCORBYL PALMITATE] | 0.24 mM | < 1 | > 240 µM | – | – |
| O=C1O[C@H]([C@@H](O)CO)C(O)=C1O[C@H]1O[C@H](CO)[C@@H](O)[C@H](O)[C@H]1O | 1.18 mM | 72.7 | 16.3 µM | 26.9 µM | 43.9 |
| CCCCCCCCCCCCCCCC(=O)OC[C@H](O)[C@H]1OC(=O)C(O[C@H]2O[C@H](CO)[C@@H](O)[C@H](O)[C@H]2O)=C1O | 0.0868 mM | 19.2 | 4.5 µM | 6.2 µM | 13.9 |

— ChEMBL document CHEMBL2010714, “Radical-regulating and antiviral properties of ascorbic acid and its derivatives” (Bioorg Med Chem Lett, 2012)
